Hits are enriched below; roughly 4% of the tested compounds scored in any of these assays.
CHOP inh – blocks CHOP induction under ER stress; CHO-K1 CHOP-promoter luciferase, tunicamycin-induced, 15-18 h; 3.8% of 220,000 active; inhibition, % at 10 µM;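 active = compounds that reduced the stress-induced luciferase reporter signal by more than about 70% of percent inhibition, limit read from the data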
Mdm2 ligase inh – inhibitors of human Mdm2 E3 ubiquitin ligase. Q00987. cell-based MDM2 ubiquitination luciferase reporter, 2 h; 0 = plate control, 100 = twice control, blank-subtracted. signal enhancement, % at 5 µM. 0.11% of 210,000 active. AID 1230;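 active = signal enhancement of 30% or more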;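 also: luminescence tracks abundance of the self-degrading MDM2-luciferase fusion protein; higher signal means inhibition of MDM2 E3 ligase activity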
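Assay system: stable mammalian line carrying autodegrading MDM2–luciferase fusion reporter; Input: 2000 cells in each well; Compound dosing: single-point 5 µM; Schedule: 2 h compound exposure at 37 °C; Signal: SteadyLite luciferase luminescence after 15 min room-temperature reagent incubation; Evaluation: % luminescence enhancement versus blank-corrected plate control mean; Benchmarks: plate controls and plate blanks.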
Hsp70 act – transcriptional activators of Hsp70; HeLa Hsp70 promoter luciferase reporter, luminescence; scaled: vehicle 0, proteasome-inhibitor control 100%; activation, % at 10 µM; 0.04% of 200,000 active; AID 1203;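 active = activation above the mean across all tested compounds plus 3 SD, cutoff set per campaign, cut at about 5.5% in these data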
S1P3 antag – S1P3 (human) receptor antagonism | CHO S1P3 NFAT-BLA reporter, FRET fluorescence, antagonist mode | inhibition, % at 4.98 µM | 0.27% of 170,000 active;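 active = inhibition above the plate cutoff, the mean inhibition of test wells on that plate plus 3 SD, cut at about 28% in these data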;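 also: cells challenged with S1P at its EC80 of 0.8 µM; blue over green emission ratio from cleaved BLA substrate after 4 h stimulation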
Target sequence (Q99500 whole entry, looked up): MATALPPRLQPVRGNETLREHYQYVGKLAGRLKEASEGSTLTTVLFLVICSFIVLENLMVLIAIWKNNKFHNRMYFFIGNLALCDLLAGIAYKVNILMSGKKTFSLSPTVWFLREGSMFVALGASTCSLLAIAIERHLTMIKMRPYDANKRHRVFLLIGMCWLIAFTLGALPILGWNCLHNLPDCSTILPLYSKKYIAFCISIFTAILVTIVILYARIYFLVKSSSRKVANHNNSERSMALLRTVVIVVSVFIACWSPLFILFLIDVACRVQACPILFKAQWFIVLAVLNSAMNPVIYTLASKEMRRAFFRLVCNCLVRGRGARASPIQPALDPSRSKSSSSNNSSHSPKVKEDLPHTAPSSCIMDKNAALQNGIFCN
Each line names hits and unclear results; the compound was inactive in the other large screens.

CCCn1c(N/N=C\C=C\c2ccccc2)nc2c1c(=O)[nH]c(=O)n2C	CHOP inh 93
CS(=O)(=O)c1ncc(Cl)c(C(=O)Nc2ccc3ccccc3c2)n1	CHOP inh 105
Cc1nc2cc(-c3ccccc3)nn2c(C)c1CCC(=O)N1CCN(c2ccccn2)CC1	CHOP inh 71 (no result: S1P3 antag)
Cc1cc(C)nc(Oc2ccc(Br)cc2Br)n1	none
Cc1cc(=O)[nH]c(Nc2ccc(C(=O)OC(C)C)cc2)n1	CHOP inh 70.5
COC(=O)c1ccc(NC(C(=O)OC)C(C)C)c([N+](=O)[O-])c1 (configuration not stated)	none
O=C(Nc1ccccc1)c1sc(Cl)nc1-c1ccccc1	none
O=S(=O)(c1ccccc1)N1CCC(n2nnc3cc(F)ccc32)CC1	none (no result: S1P3 antag)
O=C(N/N=C/c1cccs1)c1n[nH]c2c1CCCC2	none (no result: Hsp70 act)
CC(C)(CC(=O)N1CCN(c2ccc(Cl)cc2)CC1)CC1=NS(=O)(=O)c2ccccc2N1	CHOP inh 70.7
Cc1ccc(OCC(=O)O/N=C(\N)Cc2ccc(Cl)cc2)cc1	CHOP inh 77 (no result: S1P3 antag)
Cc1ccc(S(=O)(=O)N2CCCC(C(=O)NCc3cccnc3)C2)cc1Cl (configuration not stated)	CHOP inh 88
O=C(CN1CCN(c2ncccn2)CC1)NCc1ccccc1	Mdm2 ligase inh 103 (no result: S1P3 antag)
Cc1ccc(Nc2c(-c3ccccn3)nc3ccc(C)cn23)cc1	CHOP inh 80
Nc1nc(SCc2nc3scc(-c4cccs4)c3c(=O)[nH]2)n[nH]1	CHOP inh 78
COc1ccccc1-c1nc(-c2ccccc2)[nH]c(=O)c1C#N	none
O=[N+]([O-])c1ccccc1/C=C/C=N/n1c(-c2ccc(Cl)cc2)n[nH]c1=S	CHOP inh 82 (no result: S1P3 antag)
OCCNCc1cc(Br)ccc1OCc1ccc(Cl)cc1Cl	CHOP inh 90 (no result: S1P3 antag)
Cc1ccc(NS(=O)(=O)c2ccc(NC(=O)C(C)Sc3ccc(Cl)cc3)cc2)c(C)c1 (configuration not stated)	CHOP inh 83
COc1ccc(Cn2c(C(C)C)nc3sc4ccccc4c(=O)c3c2=O)cc1	CHOP inh 79 (no result: Hsp70 act)
CCOc1ccc(NS(=O)(=O)c2ccc(NS(=O)(=O)c3ccc(SC)cc3)cc2)cc1	CHOP inh 94.9 (no result: S1P3 antag)
COc1ccc(/C=N/NS(=O)(=O)c2ccccc2)cc1OC(=O)c1ccc(C)cc1	CHOP inh 73.8 (no result: S1P3 antag)
CC(C)(C)C(=O)NC(=S)Nc1ccccc1C(N)=O	none
CSc1nsc(N/N=C/c2ccccc2)c1C#N	none
COc1cc(Cl)c(C)cc1NC(=O)CSc1nnc(CCC(=O)O)c(=O)[nH]1	none
Cc1ccccc1C(=O)NNC(=O)CSc1nc2ccccc2c(=O)[nH]1	none (no result: Hsp70 act)
C=CCSc1nc(N)c(C(=O)Nc2ccccc2OC)cc1C(=O)Nc1ccccc1	none (no result: S1P3 antag)
O=C(Nc1cccc(S(=O)(=O)N2CCOCC2)c1)c1cn(-c2ccccc2)nc1-c1ccc(F)cc1	CHOP inh 72.5
O=C(Nc1ccc2nn(-c3ccccc3)nc2c1)c1ccc(Br)o1	CHOP inh 73
COc1ccc(NC(=O)c2c(NC(=O)CNCc3ccco3)sc3c2CCC3)c(OC)c1	CHOP inh 71, S1P3 antag 70
N=C(N)SCc1cn(-c2ccccc2)nc1-c1ccc(Br)cc1	CHOP inh 106
Cc1c(C#N)c(NC(=O)CCl)n(Cc2cccs2)c1C	none
O=C(COC(=O)CCCSc1nc2ccccc2[nH]1)Nc1ccc(Cl)cc1	none
COc1cccc(-c2ccc(C#N)c(OC(=O)c3c(Cl)cccc3Cl)n2)c1	none (no result: S1P3 antag)
Fc1ccccc1/C=N/NC(=S)Nc1ccc(Cl)cc1Cl	none
Cc1oc(-c2cccc(Cl)c2)nc1CN1CCC(C(=O)NCc2cccnc2)CC1	none
CCOc1ccc(/C=N/NC(=S)Nc2c(C)cccc2C)cc1	none (no result: Mdm2 ligase inh, S1P3 antag)
O=S(Cc1ccc(Br)cc1)Cc1nnc(SCc2ccc(Cl)cc2)n1-c1ccccc1 (configuration not stated)	CHOP inh 85.0 (no result: S1P3 antag)
CCCN1C/C(=C/c2cccc([N+](=O)[O-])c2)C(=O)/C(=C/c2cccc([N+](=O)[O-])c2)C1	CHOP inh 100.4 (no result: S1P3 antag)
CNc1ccccc1C(C)(C)c1ccn[nH]1	none
CC12CCC(c3nnc(SCc4ccc(Cl)cc4)nc31)C2(C)C (configuration not stated)	CHOP inh 74.5 (no result: S1P3 antag)
CC(C)C1Cc2c(sc(NC(=S)NC(=O)c3ccccc3)c2C#N)CO1 (configuration not stated)	CHOP inh 83

Screening results from PubChem.
